Measured values from ChEMBL document CHEMBL1138683 (J Med Chem, 2004).

Assays:
Mus musculus [1] = assay: Anti convulsant activity administered intra peritoneally to mouse for subcutaneous metrazol test at 4 hr after the drug administered with dose of 30 mg/kg; 0/1= No of animals protected /No of animals tested; assay type: functional; settings: route intraperitoneal
Mus musculus [2] = assay: Anti convulsant activity administered intra peritoneally to mouse at maximal electroshock test at 0.5 h after the drug administered with dose of 300 mg/kg; 0/1= No of animals protected /No of animals tested; assay type: functional
[3] = Anti convulsant activity administered intra peritoneally to mouse for toxicity at 4 hr with dose of 300 mg/kg; 0/2= No of animals exhibiting toxicity /No of animals tested; assay type: organism-based; design: dose 300 mg/kg; settings: in vivo, ip
Mus musculus [4] = assay: Anti convulsant activity administered intra peritoneally to mouse for subcutaneous metrazol test at 0.5 hr with dose of 100 mg/kg; 0/1= No of animals protected /No of animals tested; assay type: functional
Mus musculus [5] = assay: Anti convulsant activity administered intra peritoneally to mouse at maximal electroshock test at 4 hr after the drug administered with dose of 30 mg/kg; 0/1= No of animals protected /No of animals tested; assay type: functional
Rattus norvegicus [6] = assay: Anticonvulsant activity after oral administration of 100 mg/kg dose after 1 hr in rats; + means 25% of the animals protected; assay type: functional, organism-based; design: dose 100 mg/kg
Procedure, shortened: (§1)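 Oral dosing of rats at a single dose, compound dissolved or suspended in 0.5% methylcellulose. Protection in the MES or scMet test checked 15 min, 30 min, 1 h, 2 h and 4 h after dosing. Scored as 25/50/75/100% of animals protected (+ to ++++), – for none.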

Rattus norvegicus [7] = assay: Anticonvulsant activity after oral administration of 100 mg/kg dose after 2 hr in rats; + means 25% of the animals protected; assay type: functional, organism-based; design: dose 100 mg/kg; procedure, shortened: as §1
Mus musculus [8] = assay: Anti convulsant activity administered intra peritoneally to mouse for subcutaneous metrazol test at 0.5 hr with dose of 30 mg/kg; 0/1= No of animals protected /No of animals tested; assay type: functional
[9] = Anti convulsant activity administered intra peritoneally to mouse for toxicity at 0.5 hr with dose of 100 mg/kg; 1/8= No of animals exhibiting toxicity /No of animals tested; assay type: organism-based; design: dose 100 mg/kg; settings: in vivo, ip
Mus musculus [10] = assay: Anti convulsant activity administered intra peritoneally to mouse at maximal electroshock test at 0.5 h after the drug administered with dose of 30 mg/kg; 0/1= No of animals protected /No of animals tested; assay type: functional
[11] = Anti convulsant activity administered intra peritoneally to mouse for toxicity at 0.5 hr with dose of 300 mg/kg; 4/4= No of animals exhibiting toxicity /No of animals tested; assay type: organism-based; design: dose 300 mg/kg; settings: in vivo, ip
Mus musculus [12] = assay: Anti convulsant activity administered intra peritoneally to mouse for subcutaneous metrazol test at 4 hr with dose of 300 mg/kg; 0/1= No of animals protected /No of animals tested; assay type: functional
Mus musculus [13] = assay: Anti convulsant activity administered intra peritoneally to mouse at maximal electroshock test at 4 hr after the drug administered with dose of 100 mg/kg; 0/3= No of animals protected /No of animals tested; assay type: functional
Mus musculus [14] = assay: Anti convulsant activity administered intra peritoneally to mouse at maximal electroshock test at 4 hr after the drug administered with dose of 300 mg/kg; 0/1= No of animals protected /No of animals tested; assay type: functional
Rattus norvegicus [15] = assay: Anticonvulsant activity after oral administration of 100 mg/kg dose after 4 hr in rats; +means 25% of the animals protected; assay type: functional, organism-based; design: dose 100 mg/kg; procedure, shortened: as §1
Mus musculus [16] = assay: Anticonvulsant activity administered intraperitoneally to mouse for toxicity at 4 hr with dose of 30 mg/kg; assay type: functional; settings: route intraperitoneal
Procedure, shortened: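 Mice given compound i.p. at 30, 100 or 300 mg/kg, dissolved or suspended in 0.5% methylcellulose. Toxicity scored 0.5 h and 4 h after dosing, recorded as number of animals showing toxicity per number tested.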

Mus musculus [17] = assay: Anti convulsant activity administered intra peritoneally to mouse for subcutaneous metrazol test at 0.5 h with dose of 300 mg/kg; 0/1= No of animals protected /No of animals tested; assay type: functional
[18] = Anti convulsant activity administered intra peritoneally to mouse for toxicity at 0.5 hr with dose of 30 mg/kg; 0/4= No of animals exhibiting toxicity /No of animals tested; assay type: organism-based; design: dose 30 mg/kg; settings: in vivo, ip
[19] = Anti convulsant activity administered intra peritoneally to mouse for toxicity at 4 hr with dose of 100 mg/kg; 0/4= No of animals exhibiting toxicity /No of animals tested; assay type: organism-based; design: dose 100 mg/kg; settings: in vivo, ip
Mus musculus [20] = assay: Anti convulsant activity administered intra peritoneally to mouse at maximal electroshock test at 0.5 hr after the drug administered with dose of 100 mg/kg; 0/3= No of animals protected /No of animals tested; assay type: functional
Mus musculus [21] = assay: Anti convulsant activity administered intra peritoneally to mouse for subcutaneous metrazol test at 4 hr after the drug administered with dose of 100 mg/kg; 0/1= No of animals protected /No of animals tested; assay type: functional
Rattus norvegicus [22] = assay: Anticonvulsant activity after oral administration of 100 mg/kg dose after 4 hr in rats;+ means 25% of the animals protected; assay type: functional, organism-based; design: dose 100 mg/kg; procedure, shortened: as §1
Rattus norvegicus [23] = assay: Anticonvulsant activity after oral administration of 50 mg/kg dose after 30 min in rats; + means 25% of the animals protected; assay type: functional, organism-based; design: dose 50 mg/kg
Procedure, shortened: (§2)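 Rats dosed orally with compound dissolved or suspended in 0.5% methylcellulose (0.04 mL per 10 g body weight). Anticonvulsant protection (MES or scMet) and toxicity scored at 15 min, 30 min, 1 h, 2 h and 4 h after dosing. Graded in steps of 25% of animals protected or showing toxicity.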

[24] = Anti convulsant activity administered intra peritoneally to mouse for toxicity at 0.5 hr with dose of 100 mg/kg; 0/8= No of animals exhibiting toxicity /No of animals tested; assay type: organism-based; design: dose 100 mg/kg; settings: in vivo, ip
Mus musculus [25] = assay: (§3) Anti convulsant activity administered intra peritoneally to mouse for toxicity at 4 hr with dose of 30 mg/kg; 0/2= No of animals exhibiting toxicity /No of animals tested; assay type: functional
[26] = Anti convulsant activity administered intra peritoneally to mouse for toxicity at 0.5 hr with dose of 300 mg/kg; 0/4= No of animals exhibiting toxicity /No of animals tested; assay type: organism-based; design: dose 300 mg/kg; settings: in vivo, ip
[27] = as §3; assay type: organism-based; design: dose 30 mg/kg; settings: in vivo, ip
Mus musculus [28] = assay: Anti convulsant activity administered intra peritoneally to mouse for subcutaneous metrazol test at 0.5 hr with dose of 300 mg/kg; 1/1= No of animals protected /No of animals tested; assay type: functional
Rattus norvegicus [29] = assay: Anticonvulsant activity after oral administration of 30 mg/kg dose after 30 min in rats; -means No protection; assay type: functional, organism-based; design: dose 30 mg/kg; procedure, shortened: as §1
Rattus norvegicus [30] = assay: Anticonvulsant activity after oral administration of 50 mg/kg dose after 15 min in rats; +++ means 75% of the animals protected; assay type: functional, organism-based; design: dose 50 mg/kg; procedure, shortened: as §1
Rattus norvegicus [31] = assay: Anticonvulsant activity after oral administration of 50 mg/kg dose after 30 min in rats; ++ means 50% of animals protected; assay type: functional, organism-based; design: dose 50 mg/kg; procedure, shortened: as §2
Mus musculus [32] = assay: Anti convulsant activity administered intra peritoneally to mouse at maximal electroshock test at 0.5 hr after the drug administered with dose of 300 mg/kg; 1/1= No of animals protected /No of animals tested; assay type: functional
Mus musculus [33] = assay: Anti convulsant activity administered intra peritoneally to mouse at maximal electroshock test at 0.5 h after the drug administered with dose of 100 mg/kg; 1/3= No of animals protected /No of animals tested; assay type: functional
[34] = Anti convulsant activity administered intra peritoneally to mouse for subcutaneous metrazol test at 4 hr with dose of 300 mg/kg; 3/4= No of animals protected /No of animals tested; assay type: ADME, organism-based; design: dose 300 mg/kg
Rattus norvegicus [35] = assay: Anticonvulsant activity after oral administration of 80 mg/kg dose after 15 min in rats; + means 25% of the animal protected; assay type: functional, organism-based; design: dose 80 mg/kg
Procedure, shortened: (§4)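 Maximal electroshock test in rats after oral dosing in 0.5% methylcellulose (0.04 mL per 10 g body weight). Protection read at 15 min, 30 min, 1 h, 2 h and 4 h after dosing. Graded as the percentage of animals protected, in steps of 25%.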

Mus musculus [36] = assay: Anti convulsant activity administered intra peritoneally to mouse at maximal electroshock test at 4 hr after the drug administered with dose of 300 mg/kg; 1/1= No of animals protected /No of animals tested; assay type: functional
Rattus norvegicus [37] = assay: Anticonvulsant activity after oral administration of 80 mg/kg dose after 1 hr in rats;+means 25% animals protected; assay type: functional, organism-based; design: dose 80 mg/kg; procedure, shortened: as §4
Rattus norvegicus [38] = assay: Anticonvulsant activity after oral administration of 80 mg/kg dose after 2 hr in rats; + means 25% of the animal is protected; assay type: functional, organism-based; design: dose 80 mg/kg; procedure, shortened: as §4
Rattus norvegicus [39] = assay: Anticonvulsant activity after oral administration of 80 mg/kg dose after 4 hr in rats;+ means 25% of the animals protected; assay type: functional, organism-based; design: dose 80 mg/kg; procedure, shortened: as §4
Rattus norvegicus [40] = assay: Anticonvulsant activity after oral administration of 100 mg/kg dose after 30 min in rats; +++ means 75% of the animals protected; assay type: functional, organism-based; design: dose 100 mg/kg; procedure, shortened: as §1
Rattus norvegicus [41] = assay: Anticonvulsant activity after oral administration of 100 mg/kg dose after 2 hr in rats;++ means 50% of the animals protected; assay type: functional, organism-based; design: dose 100 mg/kg; procedure, shortened: as §1
Rattus norvegicus [42] = assay: Anticonvulsant activity after oral administration of 100 mg/kg dose after 1 hr in rats;+ means 25% of the animals protected; assay type: functional, organism-based; design: dose 100 mg/kg; procedure, shortened: as §1
Rattus norvegicus [43] = assay: Anticonvulsant activity after oral administration of 100 mg/kg dose after 30 min in rats; +means 25% of the animals protected; assay type: functional, organism-based; design: dose 100 mg/kg; procedure, shortened: as §1

Compound	Activity (Mus musculus [1])	Activity (Mus musculus [2])	Toxicity [3]	Activity (Mus musculus [4])	Activity (Mus musculus [5])	Activity (Rattus norvegicus [6])	Activity (Rattus norvegicus [7])	Activity (Mus musculus [8])	Toxicity [9]	Activity (Mus musculus [10])	Toxicity [11]	Activity (Mus musculus [12])	Activity (Mus musculus [13])	Activity (Mus musculus [14])	Activity (Mus musculus [17])	Toxicity [18]	Toxicity [19]	Activity (Mus musculus [20])	Activity (Mus musculus [21])	Toxicity [27]	also measured
CCC(CO)NC(=O)C1C(C)(C)C1(C)C (stereo not given)	0	0	0	0	0	25% of the animals protected	25% of the animals protected	0	1	0	4	0	0	0	0	0	0	0	0	–	Anticonvulsant Activity (Rattus norvegicus [15]): 25% of the animals protected; Toxicity (Mus musculus [16]): 0; Activity (Rattus norvegicus [22]): 25% of the animals protected
CC1(C)C(C(=O)NNC(=O)C2C(C)(C)C2(C)C)C1(C)C	0	0	0	–	0	–	–	0	–	0	–	0	0	0	0	0	0	–	0	0	Activity (Rattus norvegicus [23]): 25% of the animals protected; Toxicity [24]: 0; Activity (Mus musculus [25]): 0; Toxicity [26]: 0
CC1(C)C(C(=O)NCCO)C1(C)C	0	–	0	0	0	–	–	0	1	0	4	0	0	0	–	0	0	0	0	0	Activity (Mus musculus [28]): 1; Activity (Rattus norvegicus [29]): 75% of the animals protected; Activity (Rattus norvegicus [30]): 75% of the animals protected; Anticonvulsant Activity (Rattus norvegicus [31]): 50% of animals protected; Activity (Mus musculus [32]): 1
CNC(=O)N(C)C(=O)C1C(C)(C)C1(C)C	0	–	0	0	0	–	–	0	1	0	–	0	0	–	0	0	0	–	0	0	Activity (Mus musculus [33]): 1; Toxicity [34]: 3; Activity (Rattus norvegicus [35]): 25% animals protected; Activity (Mus musculus [36]): 1; Activity (Rattus norvegicus [37]): 25% animals protected; Activity (Rattus norvegicus [38]): 25% animals protected; Activity (Rattus norvegicus [39]): 25% animals protected; Activity (Mus musculus [32]): 1
CC1(C)C(C(=O)NCCS(=O)(=O)[O-])C1(C)C.[Na+]	0	0	0	–	0	25% of the animals protected	25% of the animals protected	0	–	0	–	0	0	0	0	0	0	–	0	0	Toxicity [24]: 0; Activity (Mus musculus [25]): 0; Activity (Rattus norvegicus [40]): 25% of the animals protected; Activity (Rattus norvegicus [15]): 25% of the animals protected; Toxicity [26]: 0; Anticonvulsant Activity (Rattus norvegicus [41]): 50% of the animals protected
CC(CO)NC(=O)C1C(C)(C)C1(C)C (stereo not given)	0	0	0	0	0	–	–	0	1	0	4	0	0	0	0	0	0	0	0	–	Activity (Rattus norvegicus [42]): 25% of the animals protected; Toxicity (Mus musculus [16]): 0; Activity (Rattus norvegicus [43]): 25% of the animals protected
